Assay outcomes deposited in PubChem BioAssay by The Scripps Research Institute Molecular Screening Center.
In the library only some 1.8% were active in any assay of this set; here they are far more common.
MBD2 inh: blocks human MBD2 binding to methylated DNA; 370,000 compounds, 0.31% hits; TR-FRET, MBD2 binding to methylated oligonucleotide; AID 686964; inhibition, % at 4.4 µM; Q9UBB5; in the data active = inhibition above about 13%
TDP2 absorb: blocks human TDP2 phosphodiesterase activity | O95551 | recombinant TDP2, T5PNP hydrolysis, p-nitrophenol absorbance 415 nm | inhibition, % at 12.8 µM | 370,000 compounds, 0.34% hits;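 active = inhibition above the mean of all tested compounds plus 3 SD, set per campaign, cut at about 25% in these data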;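 note: 0% = DMSO with enzyme and 100% = buffer with substrate but no TDP2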
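Read-out basis: percent inhibition. System: recombinant human TDP2. Buffer or medium: Mg2+-containing Tris-HCl buffer, pH 7.5. Repeats: single replicate. Timing: reaction 2 h, 37 °C. Benchmarks: high control without enzyme, low control DMSO plus TDP2. Probe or stimulus: 5 mM T5PNP. Doses: 12.8 µM only. Measured by: epi absorbance of p-nitrophenol freed from T5PNP by hydrolysis.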
core dimer inh: HCV core protein dimerization inhibition; TR-FRET GST/Flag-core106 dimerization, 1536-well; inhibition, % at 5 µM; 300,000 compounds, 0.33% hits; AID 1899;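 active = inhibition above the mean of all tested compounds plus 3 SD, set per screening campaign, cut at about 45% in these data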
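Material: GST/Flag-tagged HCV core106 proteins. Incubation: 4 h, 22.5 °C incubation. Read-out basis: inhibition (%) from 671 over 617 nm ratio. Measured by: TR-FRET, excitation 340 nm, emission 617 and 671 nm.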
UHRF1 MBD2 ctr: UHRF1 methyl-DNA binding inhibition; 370,000 compounds, 0.75% hits; AID 687016; Q96T88; inhibition, % at 4.4 µM; UHRF1 binding to methylated oligo, TR-FRET;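 note: UHRF1 SRA domain binding a hemimethylated CpG hairpin DNA probe; 0% = median of test compound wells and 100% = reference inhibitor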
Target sequence (Q96T88 whole entry, looked up, the tested form may be a part): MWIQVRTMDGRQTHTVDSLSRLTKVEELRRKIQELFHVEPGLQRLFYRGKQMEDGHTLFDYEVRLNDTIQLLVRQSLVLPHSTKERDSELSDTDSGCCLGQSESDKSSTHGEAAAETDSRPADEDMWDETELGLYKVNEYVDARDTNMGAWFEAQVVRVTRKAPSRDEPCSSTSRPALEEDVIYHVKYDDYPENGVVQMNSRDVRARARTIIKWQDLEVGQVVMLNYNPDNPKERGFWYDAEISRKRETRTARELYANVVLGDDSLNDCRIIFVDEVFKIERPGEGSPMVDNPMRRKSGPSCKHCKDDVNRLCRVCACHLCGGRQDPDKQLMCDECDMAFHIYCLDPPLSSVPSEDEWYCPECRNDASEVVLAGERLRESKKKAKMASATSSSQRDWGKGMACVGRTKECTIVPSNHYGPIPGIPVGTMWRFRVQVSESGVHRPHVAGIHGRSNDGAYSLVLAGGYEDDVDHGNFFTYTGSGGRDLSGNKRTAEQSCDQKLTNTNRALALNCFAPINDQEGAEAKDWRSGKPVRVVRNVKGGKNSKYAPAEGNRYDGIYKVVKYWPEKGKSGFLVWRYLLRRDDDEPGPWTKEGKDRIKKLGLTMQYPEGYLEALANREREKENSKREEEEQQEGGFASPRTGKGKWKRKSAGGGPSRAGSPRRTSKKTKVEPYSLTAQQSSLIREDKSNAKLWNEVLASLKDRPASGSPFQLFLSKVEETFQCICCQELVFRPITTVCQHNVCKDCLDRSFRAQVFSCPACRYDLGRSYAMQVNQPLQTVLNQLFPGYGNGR
LEDGF integ inh: blocks HIV-1 LEDGF/p75-dependent DNA integration | TR-FRET IN-LEDGF/p75 DNA integration, Eu/Cy5 | inhibition, % at 3.7 µM | 370,000 compounds, 0.64% hits | AID 743269;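 active = inhibition above the screen-wide mean plus 3 SD, cut at about 13% in these data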;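 note: signal is the Cy5 over europium emission ratio at 671 and 618 nm; 0% = plate median of compound wells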
UHRF1 DNA bind: UHRF1 methyl-oligo binding inhibition as MBD2 counter-screen | shares compounds with MBD2 inh | UHRF1 binding to methylated oligonucleotide, TR-FRET | inhibition, % at 4.4 µM | 1,000 compounds, 25% hits | AID 720530;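 note: UHRF1 SRA domain binding a labeled hemimethylated CpG hairpin DNA; 0% = vehicle only and 100% = reference inhibitor with vehicle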
MBD2 confirm: MBD2-DBD methyl-DNA binding inhibition, TR-FRET confirmation | shares compounds with MBD2 inh | TR-FRET MBD2-DBD binding to methylated oligonucleotide | inhibition, % at 4.4 µM | 1,000 compounds, 26% hits | AID 720531; in the data active = inhibition above about 14%
An asterisk follows results filed as active; / = no result given. Cut-off read from the data, not from the text of the source, unless noted: active = inhibition above about 21%; inactive = the rest.

SMILES	MBD2 inh	TDP2 absorb	core dimer inh	UHRF1 MBD2 ctr	LEDGF integ inh	UHRF1 DNA bind	MBD2 confirm
CCN(CC)CCOc1ccc2c(c1)C(=NO)c1cc(OCCN(CC)CC)ccc1-2	41*	11	-9	54*	-2	62*	47*
CC1=NN(c2ccc(Cl)c(C(=O)O)c2)C(=O)/C1=C\c1ccc(-c2ccc(C(=O)O)cc2)o1	-3	-7	/	3	-1	/	/
CCCCCCSc1ccc([C@H]2N[C@@](Cc3ccccc3)(C(=O)OC)[C@H]3C(=O)N(C)C(=O)[C@@H]23)cc1	14*	21	21	20	8	7	2
Cc1cc2[nH]c3c4ccccc4nc(C)c3c2cc1C	17*	0	/	6	-1	19	33*
Cc1ccccc1CNC(=O)c1cccc2c1C(=O)N(Cc1cccnc1)C2	10	1	/	3	-6	/	/
COCc1cc(N2CCNC[C@@H]2C)ccc1N1CCN(Cc2ccccc2)[C@H](C)C1	-2	4	/	-1	1	/	/
O=C(/C=C/c1ccc2ccccc2c1)c1ccoc1	20*	-4	-1	-7	2	7	2
CC(C)CNC(=O)CSc1nc2scc(-c3ccccc3)c2c(=O)[nH]1	-3	-2	3	-4	3	/	/
CNC(=S)N(Cc1cc2cc(OC)c(OC)cc2[nH]c1=O)C1CCCC1	20*	9	2	2	-2	11	3
COc1ccc2ccccc2c1C=Nn1c(-c2n[nH]c3c2CCC3)n[nH]c1=S	-4	-6	/	-5	0	/	/
COc1ccc(NC(=O)/C(C#N)=C\c2ccc(Br)o2)cc1	14*	7	24	14	2	20	6
O=C1CN=C(Nc2ccccc2)N1Cc1cccs1	35*	-1	-7	-1	2	3	2
Oc1ccc(CNc2ccccc2F)c2cccnc12	0	-3	-8	-5	-7	/	/
Cc1ccc(-n2c(C)cc(/C=C3\SC(=O)NC3=O)c2C)cc1	1	3	13	3	-3	/	/
CCOC(=O)[C@@]12CN(C(=O)OC(C)(C)C)CC=C1N(Cc1ccc(OC)cc1)C(=O)[C@H]2CC(=O)NCCCCc1ccccc1	-5	-7	/	-2	0	/	/
CCOC(=O)c1ccccc1NC(=O)c1ccc2nc[nH]c2c1	3	-3	-6	-3	-2	/	/
COc1ccc2oc3cc(C)[n+]([O-])c(-c4ccc(Cl)cc4)c3c2c1	13*	2	-4	19	1	1	2
NS(=O)(=O)c1ccc(NC(CNS(=O)(=O)c2ccccc2)c2ccccc2)cc1 (configuration not stated)	14*	3	1	19	2	3	1
COc1cc2[nH]c3c(Cl)ncnc3c2cc1OC	3	2	-5	3	1	/	/
Cc1ccc(C)n1-c1cccc(C(=O)O)c1	/	/	-82	/	/	/	/
COC(=O)C[C@H]1C[C@H]2c3cc(NS(=O)(=O)c4ccc(OC)cc4)ccc3O[C@H]2[C@H](CO)O1	21*	2	/	12	-2	9	3
N[C@H](C(=O)Nc1ccc(Cl)cc1C(=O)c1ccc[nH]1)c1ccccc1	5	6	/	11	-1	/	/
C[C@@H]1COc2cc(Br)ccc2S(=O)(=O)N1Cc1cn(CCC2OCCO2)nn1	3	9	/	-3	7	/	/
COC(=O)[C@]12C[C@H](CC(=O)N3CCN(C(=O)C4CC4)CC3)C(=O)N(CCc3ccc(OC)c(OC)c3)C1=C[C@H](C(C)(C)C)O[C@@H]2C	-7	1	/	-3	2	/	/
COc1ccc(C2C(C(=O)N3CCC(C)CC3)CC(=O)N2c2ccc(OC)cc2)cc1 (configuration not stated)	-2	7	/	0	-3	/	/
SMILES	MBD2 inh	TDP2 absorb	core dimer inh	UHRF1 MBD2 ctr	LEDGF integ inh	UHRF1 DNA bind	MBD2 confirm
CCCC1CCC2(CC1)CCC2OC(=S)Nc1cccc(Cl)c1 (configuration not stated)	6	-6	/	2	3	/	/
CN(C)CCNc1ccc(CO)c2sc3ccc(O)cc3c(=O)c12	16*	-8	/	-12	-4	12	27*
COc1ccc(-c2coc3c(C)c4oc(=O)c(CC(=O)O)c(C)c4cc23)cc1	2	-1	/	3	-5	/	/
Cc1ccccc1NC(=O)c1ccc2nccnc2c1	16*	4	10	1	2	6	-1
CC(COc1cccc(C#N)c1)CN1CCC(C(O)(c2ccccc2)c2ccccc2)CC1 (configuration not stated)	-1	-13	/	4	8	/	/
COc1ccc2cc3cc(C(=O)Nc4ccc(F)cc4)sc3nc2c1	29*	0	/	8	-3	29*	28*
CCOC(=O)[C@]12CCCC3=C1N(CCC3)C(=O)[C@@H](CC(=O)NCc1ccc(C)o1)C2	1	3	/	-4	2	/	/
COC(=O)[C@]12C[C@H](CC(=O)NCc3ccc(C)o3)C(=O)N(Cc3cccc4ccccc34)C1=C[C@H](C(C)(C)C)O[C@@H]2C	-2	-6	/	-1	2	/	/
Cc1ccc(CN2C(=O)C3CCCN3c3ncccc32)cc1 (configuration not stated)	52*	-7	9	-2	-2	5	3
C=CCN1C(=O)[C@@H](CC(=O)NCc2ccc(C)o2)[C@]2(C(=O)OC)CCCCC=C12	2	1	/	-3	5	/	/
COc1cc(-c2nnc(SCC(=O)NN=Cc3c[nH]c4ccccc34)n2-c2ccccc2)cc(OC)c1OC	-3	-3	/	1	-1	/	/
COc1ccc(CNC(=O)c2ccc(-n3ccnc3)c3ccoc23)cc1OC	14*	-5	/	23*	1	12	13
Cc1cccc(Cn2cc(SCC(=O)Nc3nccs3)c3ccccc32)c1	30*	2	-82	1	2	5	1
Cc1ccc(Cn2cc(CN3[C@@H](Cc4ccccc4)COc4cc(Br)ccc4S3(=O)=O)nn2)cc1	-3	-4	/	-2	-2	/	/
O=C(NCc1cccc(Cl)c1)c1ccc(-n2ccnc2)c2ccoc12	14*	11	/	22*	0	7	8
O=C(O)CC(NC(=O)COc1ccc(Cl)cc1Cl)C(=O)O (configuration not stated)	26*	-12	-3	1	-2	5	2
CC12COC3(C(=O)Nc4ccc(F)cc4)CC1CCC32C (configuration not stated)	1	-9	5	4	-3	/	/
O=[N+]([O-])c1cccc(N/N=C/c2cc([N+](=O)[O-])ccc2O)c1	-4	0	-17	-1	10	/	/
CCN1CCN(C(=O)Nc2ccccc2OC)CC1	14*	7	3	-1	1	3	2
